This passage reports CC50 and IC50 results from article PMC10797327 (RSC Advances, 2024).

A short description of one series: MTT cell viability assay. In kind it is cell-based, murine. As to conditions: mouse, RAW264.7 macrophage cells. In a few lines:
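RAW264.7 cells are cultured with test compound for 48 h, then viability is measured. CC50 is the concentration that reduces viability to 50%.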

Another series relates to IL-1β. Briefly: IL-1β production in LPS-stimulated RAW264.7 cells. As to conditions: Mus musculus, RAW264.7, 48 h, read-out: IC50 IL-1β. It is filed as cell-based. The method, boiled down:
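RAW264.7 macrophages stimulated with LPS and cultured for 48 h with test compound. Cytokine production is measured, and IC50 is taken as the concentration that reduces cytokine production by 50%.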

For orientation: CC50 means the concentration that lowers cell viability or growth by half. Low readings indicate greater toxicity to the cells, high ones lower toxicity to the cells. Usually IC50 stands for the midpoint of a concentration-inhibition curve.

The structures appear in SMILES notation.

For `CC(=O)Oc1cccc2c1C(=O)c1c(OC(C)=O)cc(C(=O)O)cc1C2=O` [Diacerein, diacerein], the CC50 at 48 h in the series “MTT cell viability assay” worked out at 151 µM. The IC50 in the series with IL-1β turned out to be 26.6 µM.
